The source of these data is ChEMBL document CHEMBL3407407, “New mimetic peptides inhibitors of Αβ aggregation. Molecular guidance for rational drug design” (Eur J Med Chem, 2015).

Each structure is given as a SMILES string. Calls of active or inactive are those of the source. No cut-off for these calls is given here.

The target in assay [1] is Amyloid-beta precursor protein (Homo sapiens) (UniProt P05067). Description: Inhibition of amyloid beta(42) aggregation (unknown origin) assessed as A11-positive oligomer formation at 100 uM after 0.5 to 70 hrs by kinetic study. The gist of the method:
(§1)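 A11 dot-blot time course. Aβ42 at 25 mM (so in the source) was incubated at 37 °C with compound at 100 mM (so in the source), 5% DMSO vehicle (5% water for the reference). Aliquots were taken at 0.5, 1.5, 5, 20, 30, 55 and 70 h, spotted on nitrocellulose, then probed with A11 and anti-rabbit-HRP. Read-out was chemiluminescence.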

Assay [2] has the same target. Description: Inhibition of amyloid beta(42) aggregation (unknown origin) at 3200 uM after 7 days by thioflavin T fluorescence method. The method, boiled down:
(§2)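 Aβ42 at 25 mM (so in the source) in PBS, concentration set by A280 (ε 1490 M-1 cm-1), incubated quiescent at 37 °C for 7 days with compound (range 0–3200 mM as printed, from DMSO; final DMSO 5%). Samples then mixed with […] for 10 min at room temperature. Excitation 450 nm, emission 470–560 nm. Independent triplicates averaged, buffer+ThT+compound background subtracted.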

For assay [3] the target is unchanged. The experiment in a line: Inhibition of amyloid beta(42) aggregation (unknown origin) at 100 to 3200 uM after 7 days by transmission electron microscopy. The method, boiled down:
(§3)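 Aβ42 at 25 mM (so in the source) was incubated with compound at 37 °C for 7 days. Aliquots were adsorbed for 1 min onto carbon-coated Formvar copper grids, then blotted, washed and negatively stained for transmission electron microscopy.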

The target is the same in assay [4]. The experiment in a line: Inhibition of amyloid beta(42) aggregation (unknown origin) after 7 days by thioflavin T fluorescence method. The method, boiled down:
as §2

Assay [5] has the same target. The experiment in a line: Inhibition of amyloid beta(42) aggregation (unknown origin) at 0.78 to 3200 uM after 1.5 hrs using anti-amyloid beta antibody DE2B4 by dot blot analysis. The method, boiled down:
(§4)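 Aβ42 at 25 mM (so in the source) was incubated quiescent at 37 °C for 1.5 h across a compound concentration range (5% DMSO) and spotted on nitrocellulose. For A11, blots were blocked in PBS/0.2% Tween-20, then taken through A11 (1:4000, Hepes pH 7.0, overnight 4 °C) and anti-rabbit-HRP. For DE2B4 (total Aβ), blots were blocked in PBS-Tween/5% milk, then DE2B4 1:20,000 overnight 4 °C and anti-mouse-HRP. Read-out was chemiluminescence.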

For assay [6] the target is unchanged. Description: Inhibition of amyloid beta(42) aggregation (unknown origin) at 0.78 to 3200 uM after 1.5 hrs using anti-oligomer A11 antibody by dot blot analysis. The method, boiled down:
as §4

The target is the same in assay [7]. Description: Inhibition of amyloid beta(42) aggregation (unknown origin) at 100 uM after 7 days by transmission electron microscopy. The method, boiled down: as §3
Assay [8] shares this target. The experiment in a line: Inhibition of amyloid beta(42) aggregation (unknown origin) at 0.75 to 100 uM after 7 days by thioflavin T fluorescence method. The gist of the method: as §2
Assay [9] has the same target. Description: Inhibition of amyloid beta(42) aggregation (unknown origin) at 100 to 200 uM after 7 days by transmission electron microscopy. The gist of the method:
as §3

The target is the same in assay [10]. The experiment in a line: Inhibition of amyloid beta(42) aggregation (unknown origin) at 100 to 3200 uM after 1.5 hrs using anti-oligomer A11 antibody by dot blot analysis. The gist of the method: as §4
Assay [11] shares this target. The experiment in a line: Inhibition of amyloid beta(42) aggregation (unknown origin) assessed as A11-positive oligomer formation at 100 uM up to 1.5 hrs by kinetic study. The method, boiled down: as §1
For assay [12] the target is unchanged. The experiment in a line: Inhibition of amyloid beta(42) aggregation (unknown origin) at 100 to 3200 uM after 1.5 hrs using anti-amyloid beta antibody DE2B4 by dot blot analysis. The gist of the method:
as §4

Assay [13] shares this target. The experiment in a line: Inhibition of amyloid beta(42) aggregation (unknown origin) at 100 uM after 5 hrs by thioflavin T fluorescence-based kinetic study. The method, boiled down: (§5)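 In situ ThT kinetics. Aβ42 at 25 mM (so in the source) in PBS was incubated at 37 °C in sealed wells with 15 mM ThT and compound at 100 mM (so in the source), diluted 20-fold from DMSO to 5% DMSO. Fluorescence was read at intervals with excitation 450 nm and emission 470–600 nm. Background was corrected for ThT plus vehicle, with or without compound.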

Assay [14] shares this target. The experiment in a line: Inhibition of amyloid beta(42) aggregation (unknown origin) at 100 uM up to 1.5 hrs by thioflavin T fluorescence-based kinetic study. The method, boiled down: as §5
Assay [15] shares this target. The experiment in a line: Inhibition of amyloid beta(42) aggregation (unknown origin) at 100 uM after 7 days by thioflavin T fluorescence method. The gist of the method:
as §2

Sequence of Amyloid-beta precursor protein (Homo sapiens) (P05067 whole entry): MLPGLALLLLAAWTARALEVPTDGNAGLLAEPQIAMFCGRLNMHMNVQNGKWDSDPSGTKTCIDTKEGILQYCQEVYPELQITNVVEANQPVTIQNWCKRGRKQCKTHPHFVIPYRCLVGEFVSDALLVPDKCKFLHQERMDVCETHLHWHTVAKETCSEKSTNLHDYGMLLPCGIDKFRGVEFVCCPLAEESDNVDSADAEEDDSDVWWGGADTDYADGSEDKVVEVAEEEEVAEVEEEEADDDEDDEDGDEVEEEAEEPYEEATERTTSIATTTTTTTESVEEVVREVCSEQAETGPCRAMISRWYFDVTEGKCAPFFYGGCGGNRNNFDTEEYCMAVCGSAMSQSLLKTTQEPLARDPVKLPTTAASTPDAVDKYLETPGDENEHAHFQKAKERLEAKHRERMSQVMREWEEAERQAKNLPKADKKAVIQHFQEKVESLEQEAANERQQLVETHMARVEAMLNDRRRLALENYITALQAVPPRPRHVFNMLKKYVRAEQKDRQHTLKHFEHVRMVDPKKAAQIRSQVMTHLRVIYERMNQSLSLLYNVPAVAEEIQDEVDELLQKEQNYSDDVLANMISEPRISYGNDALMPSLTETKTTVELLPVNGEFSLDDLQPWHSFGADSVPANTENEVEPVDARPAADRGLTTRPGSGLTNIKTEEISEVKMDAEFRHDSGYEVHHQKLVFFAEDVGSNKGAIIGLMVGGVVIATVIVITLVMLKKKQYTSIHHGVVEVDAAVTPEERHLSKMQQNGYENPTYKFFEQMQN

In the case of `CNc1ccc(C(=O)N[C@@H](CCCCNC(=O)OCc2ccccc2)C(=O)O)cc1`, in [1], the inhibition entry was “inactive”. Further, the inhibition entry in assay [2] and in assay [3] was “Active” throughout. The inhibition result in assay [4] is “Dose-dependent effect”.

Consider `O=C(NCCCC[C@H](NC(=O)OCC1c2ccccc2-c2ccccc21)C(=O)O)OCc1ccccc1`, for which the inhibition result in [5], in assay [1], in assay [6] and in assay [7] was “inactive” throughout.

Regarding `O=C(NCCCC[C@H](NC(=O)OCc1ccccc1)C(=O)O)OCc1ccccc1`, the inhibition entry in assay [5], in assay [1], in assay [8], in assay [6] and in assay [7] was “inactive” each time.

Consider `CC(C)(C)OC(=O)N[C@@H](CCCCNC(=O)OCc1ccccc1)C(=O)ON1C(=O)CCC1=O`, for which the inhibition entry in assay [9], in assay [10], in assay [1], in [11], in assay [12] and in [14] was “Active” in each case. Besides, the inhibition result in assay [15] was “Active”. Also, the inhibition result in assay [13] was “inactive”. Also, the inhibition entry in assay [4] is “Dose-dependent effect”.

For the compound `O[C@H]1[C@H](O)[C@@H](O)[C@H](O)[C@@H](O)[C@@H]1O`, in assay [1], the inhibition entry was “inactive”.

As to `O=C(NCCCC[C@H](NC(=O)OCc1ccccc1)C(=O)ON1C(=O)CCC1=O)OCc1ccccc1`, the inhibition result in assay [10], in [1], in [11], in assay [12], in assay [14] and in assay [15] was “Active” each time. Also, the inhibition result in assay [13] was “inactive”. In addition, the inhibition result in [4] is “Dose-dependent effect”.
